Published values gathered from unrelated publications.
Each line is one published result; the experiments were not run side by side.
Target: Serine/threonine-protein kinase PAK 2 (PAK2, Homo sapiens, UniProt Q13177)

CNC(=O)c1ccc(Nc2ncc(C(F)(F)F)c(NCc3nccnc3N(C)S(C)(=O)=O)n2)cc1
remaining binding (cell-free assay; competition with immobilised ligand; 0.1 µM): 72%

O=C(c1ccc(Nc2ncc(Cl)c(-c3ccc(Cl)s3)n2)cc1)N1CCC(N2CCCC2)CC1
remaining binding (binding; competition with immobilised ligand; 1 µM): 49%

N#Cc1ccccc1CSc1nnc2c(n1)[nH]c1ccccc12
remaining binding (binding; competition with immobilised ligand; 10 µM): 88%

c1cnn2ncc(-c3ccnc(N4CCC45COC5)n3)c2c1
remaining binding (binding; 1 µM): 70%

FC(F)(F)Oc1cccc(-c2cnc3ccc(-c4ccncc4)nn23)c1
remaining binding (cell-free assay; competition with immobilised ligand; 5 µM): 43%

C[C@H]1CCN(c2nccc(-c3cnn4ncccc34)n2)C1
remaining binding (binding; 1 µM): 59%

CNC(=O)[C@@H]1CC[C@@H](n2c(-c3ccc4cnccc4c3)nc3ccc(C(=O)NCc4cccc(C(N)=O)c4)cc32)C1
remaining binding (binding; competition with immobilised ligand; 1 µM): 96%

CN(C)c1ncc(F)c(-c2cnn3ncccc23)n1
remaining binding (binding; 1 µM): 89%

CCC(=O)N[C@H]1CC[C@@H](C(=O)N(C)c2ccc(-c3nc4ccccc4o3)cc2)C1
remaining binding (cell-free assay; competition with immobilised ligand; 1 µM): 100%

C[C@@H](c1ccc(-n2cnc3c(N)ncnc32)cc1)N1CCc2nn(C)c(Cc3ccccc3)c2C1=O
remaining binding (binding; competition with immobilised ligand; 0.1 µM): 61%

CCS(=O)(=O)c1cc2cc(C[C@](O)(CC(C)(C)c3ccc(F)cc3C(N)=O)C(F)(F)F)[nH]c2cn1
remaining binding (cell-free assay; competition with immobilised ligand; 1 µM): 86%

COc1ccnn2ncc(-c3ccnc(N(C)C)n3)c12
remaining binding (binding; 1 µM): 78%

CCCCN(CCCC)C(=O)CN1C[C@@H](c2cc(OC)c3c(c2)OCO3)[C@H](C(=O)O)[C@H]1CC(C)(C)CCC
remaining binding (cell-free assay; competition with immobilised ligand; 1 µM): 83.5%

CN(CCCC(F)(F)F)c1nccc(-c2cnn3ncccc23)n1
remaining binding (binding; 1 µM): 100%

CN(C(=O)c1ccccc1)c1cc(N(C)c2ccc3c(c2)CCc2ccc(C(=O)NCCN4CCOCC4)cc2C3=O)ccc1F
remaining binding (cell-free assay; competition with immobilised ligand; 1 µM): 63%

COc1cnc(Nc2cccc(S(N)(=O)=O)c2)nc1N1CCN(c2ccccc2)CC1
remaining binding (binding; competition with immobilised ligand; 1 µM): 100%

C[C@@H]1CN(c2ccc3ncc(-c4ccc5[nH]nc(C6CC6)c5c4)n3n2)C[C@H](C)O1
remaining binding (binding; competition with immobilised ligand; 50 nM): 76%

N[C@@H]1CCN(c2nccc(-c3cnn4ncccc34)n2)C1
remaining binding (binding; 1 µM): 100%

O=C(NCC1CCOCC1)c1n[nH]cc1NC(=O)c1c(F)cccc1F
remaining binding (binding; competition with immobilised ligand; 1 µM): 60%

O=C(N1CCS(=O)(=O)CC1)N1C[C@H](c2ccc(OC(F)(F)F)cc2)C[C@H](c2nc(C3CC3)no2)C1
remaining binding (cell-free assay; competition with immobilised ligand; 1 µM): 90%

O=C(c1ccc(Nc2nccc(-c3cc4ccccc4s3)n2)cc1)N1CCC(N2CCCC2)CC1
remaining binding (binding; competition with immobilised ligand; 1 µM): 69%

O=C(N[C@H]1CCCCC/C=C\C2C[C@@]2(C(=O)O)NC(=O)[C@@H]2C[C@@H](Oc3ccncc3)CN2C1=O)OC1CCCC1 (stereo partly drawn)
remaining binding (binding; competition with immobilised ligand; 1 µM): 79%

F[C@@H]1CCN(c2nccc(-c3cnn4ncccc34)n2)C1
remaining binding (binding; 1 µM): 100%

Cc1cnc(Nc2ccc(C(=O)N3CCC(N4CCCC4)CC3)cc2)nc1-c1cc2ccccc2s1
remaining binding (binding; competition with immobilised ligand; 1 µM): 76%
